Experimental data: publication PMC6447045 (Nature chemical biology, 2019)

Tests used:
[1] = test system: HIF-2 target genes in 786-O cells; test: qPCR of endogenous HIF-2 target genes in 786-O cells; format: cell-based; details: 24 hours, PT2385 0.01-10 μM, T1001, M1001, M1002 10 μM
Procedure, shortened: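 786-O cells were grown in RPMI1640 with 10% FBS in 6-well plates at 37 °C, 5% CO2. Compound was given at various concentrations with 0.1% DMSO, and DMSO alone served as control. After 24 h, RNA was isolated and converted to cDNA. SYBR Green real-time PCR was normalized to ACTB. Values are mean ± s.d., n=3 independent cultures.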

[2] = test system: HIF-2 and HIF-1 target genes in Hep3B cells; test: qPCR of HIF target genes in Hep3B cells under hypoxia; format: cell-based; details: hypoxia (1% O2), 10 μM, 8 h
[3] = molecular target: HIF-1α-ARNT heterodimer (Mus musculus, UniProt Q61221); test: TR-FRET-based in vitro binding assay, HIF-1α-ARNT; format: biochemical
[4] = test system: HIF-2 (EPO and NDRG1) and HIF-1 (PGK1) target genes in Hep3B cells; test: qPCR in Hep3B cells, PHD inhibitors and HIF-2α agonist co-treatment; format: cell-based; details: 10 μM PHD inhibitor alone
Procedure, shortened: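 Hep3B cells were grown in DMEM with 10% FBS in 6-well plates. They were pretreated with 10 μM molidustat or roxadustat for 8 h, then 5 μM agonist was added (final DMSO 0.1%). After a further 24 h, RNA was isolated and reverse-transcribed. Target mRNAs were quantified by SYBR Green real-time PCR and normalized to ACTB in the same sample.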

| effect on HIF-1α-ARNT subunit interactions [3] | Compound | effect on expression of endogenous HIF-2 target genes [1] | effect on expression of HIF-2 specific and HIF-1 specific genes [2] | effect on HIF-1 selective target gene (PGK1) [4] | increase of expression of HIF-2 target genes (EPO and NDRG1) [4] |
| --- | --- | --- | --- | --- | --- |
| no PT2385 effect | CS(=O)(=O)c1ccc(Oc2cc(F)cc(C#N)c2)c2c1[C@H](O)C(F)(F)C2 [PT2385, (S)-3-((2,2-Difluoro-1-hydroxy-7-(methylsulfonyl)-2,3-dihydro-1 H-inden-4-yl)oxy)-5-fluorobenzonitrile] | dose-dependent inhibitory activity | decreased the expression of HIF-2 specific genes (VEGF, EPO and NDRG1) but not the HIF-1 specific gene (PGK1) |  |  |
|  | O=c1c(-n2ccnn2)c[nH]n1-c1cc(N2CCOCC2)ncn1 [molidustat] |  |  | relatively small effects | 3–5 fold |
|  | Cc1nc(C(=O)NCC(=O)O)c(O)c2ccc(Oc3ccccc3)cc12 [roxadustat] |  |  | relatively small effects | 3–5 fold |
